Source: ChEMBL document CHEMBL2169884, “Novel inhibitors of heat shock protein Hsp70-mediated luciferase refolding that bind to DnaJ” (Bioorg Med Chem, 2012)
The source made the active and inactive calls. No cut-off for these calls is given here.

How the values were obtained:
HeLa = experiment: Induction of Hsp70 in human HeLa cells at 10 uM after overnight incubation by solid state immuno assay relative to 17-AAG; type: functional
Outline: (§1)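 HeLa or A172 cells treated overnight with compound; Hsp70 levels measured by solid-state immunoassay, with stimulation expressed relative to 1 µM 17-AAG as positive control.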

[1] = Inhibition of human HSP70/DnaJ-mediated luciferase refolding after 10 mins by liquid scintillation counting
Outline: (§2)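 Luciferase (0.5 mg/mL) denatured in 6 M guanidine HCl in buffer A (25 mM Hepes pH 7.4, 50 mM potassium acetate, 5 mM DTT), 60 min at RT, then diluted 1:20. Refolding mixture: 0.5 µM Hsp70, 60 nM DnaJ, 125 ng denatured luciferase with compound in buffer containing 0.1 mM ATP, creatine phosphate and creatine phosphokinase. Incubated 1 h; DnaJ, luciferase or ATP varied in mechanism runs. Aliquots read by luciferin luminescence after 10 min. IC50 is the geometric mean of ≥3 determinations.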

[2] = Inhibition of luciferase refolding in rabbit reticulocyte lysate preincubated for 30 mins measured after 1 hr by liquid scintillation counting
A 172 = experiment: Induction of Hsp70 in human A172 cells at 10 uM after overnight incubation by solid state immuno assay relative to 17-AAG; type: functional; outline: as §1
[3] = Effect on luciferase activity up to 300 uM
Homo sapiens [4] = species on record: Homo sapiens; experiment: Inhibition of human HSP70/DnaJ-mediated luciferase refolding after 10 mins by liquid scintillation counting in presence of 0.1 to 10 µg/mL of denatured luciferase; outline: as §2
[5] = Binding affinity to DnaJ assessed as rightward shift in melting temperature by thermal denaturation assay
Homo sapiens [6] = species on record: Homo sapiens; experiment: Inhibition of DnaJ-mediated stimulation of human Hsp70 ATPase activity at 10 uM; details: 0.1 to 3.2 uM, in the assay text read “at 0.1 to 3.2 uM” for “at 10 uM”
Outline: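 Hsp70 (300 nM) incubated with 3.2 µM ATP and DnaJ (0.1–320 nM) at 37 °C for 5–40 min in pH 7.4 HEPES buffer with KCl, EGTA and MgCl2. Reactions stopped with EDTA stop buffer containing ADP tracer and antibody. ADP detected by Transcreener fluorescence (ex 580, em 620 nm).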

[7] = Binding affinity to DnaJ assessed as rightward shift in melting temperature at 10 to 30 uM by thermal denaturation assay
Homo sapiens [8] = species on record: Homo sapiens; experiment: Binding affinity to human Hsp70 assessed as rightward shift in melting temperature by thermal denaturation assay
Homo sapiens [9] = species on record: Homo sapiens; experiment: Inhibition of human Hsp70-mediated ATPase activity at 10 uM
Homo sapiens [10] = species on record: Homo sapiens; experiment: Inhibition of human HSP70/DnaJ-mediated luciferase refolding after 10 mins by liquid scintillation counting in presence of up to 10 mM of ATP; outline: as §2
Homo sapiens [11] = species on record: Homo sapiens; experiment: Binding affinity to human Hsp70 assessed as rightward shift in melting temperature at 3.2 to 32 uM by thermal denaturation assay
[12] = Binding affinity to DnaJ assessed as rightward shift in melting temperature at 3.2 to 32 uM by thermal denaturation assay

Compound | Activity (HeLa) [%] | IC50 [1] [µM] | IC50 [2] [µM] | Activity (A 172) [%] | Activity [3] | other results
Clc1ccccc1C1Oc2ccccc2-c2cc(-c3ccco3)nn21 (centres undefined) | <10 | > 100 | 8.8 | <10 | inactive | 
CCOC(=O)c1cccc(NC(=O)COc2ccc(Cl)cc2)c1 |  | > 32 |  |  |  | 
CCCCOC(=O)c1cccc(NC(=O)COc2ccc(Cl)cc2Cl)c1 |  | 0.13 |  |  |  | inhibition (Homo sapiens [4]): inactive; Activity [5]: Dose-dependent effect; inhibition (Homo sapiens [6]): Active; Tm(app) [7]: 2 °C; Activity (Homo sapiens [8]): inactive; inhibition (Homo sapiens [9]): inactive; inhibition (Homo sapiens [10]): Active
COC(=O)c1cccc(NC(=O)COc2ccc(Cl)cc2Cl)c1 |  | > 32 |  |  |  | Activity (Homo sapiens [11]): inactive; Activity [12]: inactive
c1ccc(Nc2nc(-c3cccs3)cs2)cc1 | <10 | 22 | 1.1 | <10 | inactive | 
Clc1ccc(Nc2nc(-c3cccs3)cs2)cc1 | <10 | > 100 | 4 | <10 | inactive | 
CCCCCOC(=O)C1=C(C)NC2(O)c3ccccc3C(=O)C12O (centres undefined) | <10 | > 30 | 4.3 | <10 | inactive | 
COC(=O)c1cccc(NC(=O)COc2cc(Cl)ccc2Cl)c1 |  | 0.95 |  |  |  | 
CCCOC(=O)c1cccc(NC(=O)COc2ccccc2Cl)c1 |  | 0.6 |  |  |  | 
CCOC(=O)c1cccc(NC(=O)COc2ccccc2Cl)c1 | <10 | 0.62 | 0.81 | <10 | inactive | 
